Measured values: publication PMC3190583 (Journal of clinical pharmacology, 2010)
Where two headings read alike, the source gives them in different places. Marks after values point to notes of the source that are not given here.

What was measured:
[1] = Single-dose pharmacokinetics of pantoprazole delayed-release tablet, study 1; format: in vivo, human; settings: for AUC / CL/F / Cmax / Tmax / Vd/F / half-life: human, plasma, po; for tlag: study 1, 6-11 y, median (range)
[2] = Single-dose pharmacokinetics of pantoprazole delayed-release tablet, study 2; format: in vivo, human; settings: for AUC / CL/F / Cmax / Tmax / Vd/F / half-life: human, plasma, po; for tlag: study 2, 12-16 y, median (range)
[3] = Safety and tolerability, on-treatment adverse events, study 1; format: in vivo, human; settings: for Abdominal pain / Accidental injury / Fever / Headache / Otitis media / Upper respiratory infection: on-treatment AE; for Abdominal pain / Accidental injury / Fever / Headache / Otitis media / Upper respiratory infection / Any AE: patients (percent); for Any AE: on-treatment
How it was run: (§1)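 Patients randomized 1:1 to 20 or 40 mg delayed-release tablet once daily: about 28 days in study 1, at least 5 consecutive doses in study 2. On-treatment AEs were those occurring during dosing or within 48 h of the last dose. Vital signs were taken 2 h predose and 2, 8 and 12 h postdose on day 1. Physical exam and labs were done on the multiple-dose PK day. Telephone AE follow-up came 14 days after completion.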

[4] = Safety and tolerability, on-treatment adverse events, study 2; format: in vivo, human; settings: for Abdominal pain / Accidental injury / Fever / Headache / Otitis media: on-treatment AE; for Abdominal pain / Accidental injury / Fever / Headache / Otitis media / Any AE: patients (percent); for Any AE: on-treatment
How it was run: as §1

[5] = adults; cited from earlier work
[6] = neonates; cited from earlier work
[7] = study 1, 20 mg once daily (n = 11)
[8] = study 1, 40 mg once daily (n = 13)
[9] = study 1, 20 or 40 mg once daily
[10] = study 1, total of both doses (n = 24)
[11] = study 2, 20 mg once daily (n = 11)
[12] = study 2, 40 mg once daily (n = 11)
[13] = study 2, 20 or 40 mg once daily
[14] = study 2, total of both doses (n = 22)

AUC ([1]; 20 mg): 2500 ± 2100 ng·h/mL
CL/F ([1]; 20 mg): 6.83 mL/min/kg
Cmax ([1]; 20 mg): 1600 ± 1200 ng/mL
Tmax ([1]; 20 mg): 2 h
Vd/F ([1]; 20 mg): 0.43 ± 0.3 L/kg
half-life ([1]; 20 mg): 0.8 ± 0.2 h
AUC ([1]; 40 mg): 3800 ± 1800 ng·h/mL
CL/F ([1]; 40 mg): 6.67 mL/min/kg
Cmax ([1]; 40 mg): 2100 ± 1300 ng/mL
Tmax ([1]; 40 mg): 2 h
Vd/F ([1]; 40 mg): 0.4 ± 0.27 L/kg
half-life ([1]; 40 mg): 0.7 ± 0.2 h
tlag ([1]; single oral 20 mg tablet, n = 10): 1.0 (0.5, 2.0) h
tlag ([1]; single oral 40 mg tablet, n = 12): 0.8 (0, 1.0) ^b h
concentration of pantoprazole at 12 hours after the first dose ([1]; study 1, all patients, 20 or 40 mg, lower limit of quantitation 10 ng/mL): below the lower limit of quantitation
AUC ([2]; 20 mg): 1300 ± 600 ng·h/mL
CL/F ([2]; 20 mg): 4.67 mL/min/kg
Cmax ([2]; 20 mg): 900 ± 500 ng/mL
Tmax ([2]; 20 mg): 1.5 h
Vd/F ([2]; 20 mg): 0.32 ± 0.22 L/kg
half-life ([2]; 20 mg): 0.8 ± 0.3 h
AUC ([2]; 40 mg): 4300 ± 3100 ng·h/mL
CL/F ([2]; 40 mg): 3 mL/min/kg
Cmax ([2]; 40 mg): 2200 ± 1400 ng/mL
Tmax ([2]; 40 mg): 2 h
Vd/F ([2]; 40 mg): 0.21 ± 0.06 L/kg
half-life ([2]; 40 mg): 0.9 ± 0.3 h
tlag ([2]; single oral 20 mg tablet, n = 9): 1.0 (0, 2.5) ^c h
tlag ([2]; single oral 40 mg tablet, n = 11): 1.0 (0, 8) h
SMILES: COc1ccnc(C[S+]([O-])c2nc3ccc(OC(F)F)cc3[nH]2)c1OC (centres unmarked) [pantoprazole]
Abdominal pain [3, 7]: 3 (27.3)
Accidental injury [3, 7]: 1 (9.1)
Fever [3, 7]: 1 (9.1)
Headache [3, 7]: 1 (9.1)
Otitis media [3, 7]: 2 (18.2)
Upper respiratory infection [3, 7]: 2 (18.2)
Any AE [3, 7]: 9 (81.8)
Abdominal pain [3, 8]: 1 (7.7)
Accidental injury [3, 8]: 1 (7.7)
Fever [3, 8]: 1 (7.7)
Headache [3, 8]: 2 (15.4)
Otitis media [3, 8]: 0
Upper respiratory infection [3, 8]: 0
Any AE [3, 8]: 7 (53.8)
ECG, QTc changes [3, 9]: no abnormal QTc changes
serious AEs [3, 9]: no serious AEs
severity of all AEs [3, 9]: mild or moderate
Abdominal pain [3, 10]: 4 (16.7)
Accidental injury [3, 10]: 2 (8.3)
Fever [3, 10]: 2 (8.3)
Headache [3, 10]: 3 (12.5)
Otitis media [3, 10]: 2 (8.3)
Upper respiratory infection [3, 10]: 2 (8.3)
Any AE [3, 10]: 16 (66.7)
Abdominal pain [4, 11]: 0
Accidental injury [4, 11]: 0
Fever [4, 11]: 0
Headache [4, 11]: 0
Otitis media [4, 11]: 0
Any AE [4, 11]: 2 (18.2)
Abdominal pain [4, 12]: 2 (18.2)
Accidental injury [4, 12]: 0
Fever [4, 12]: 1 (9.1)
Headache [4, 12]: 1 (9.1)
Otitis media [4, 12]: 0
Any AE [4, 12]: 4 (36.4)
ECG, QTc changes [4, 13]: no abnormal QTc changes
serious AEs [4, 13]: no serious AEs
severity of all AEs [4, 13]: mild or moderate
Abdominal pain [4, 14]: 2 (9.1)
Accidental injury [4, 14]: 0
Fever [4, 14]: 1 (4.5)
Headache [4, 14]: 1 (4.5)
Otitis media [4, 14]: 0
Any AE [4, 14]: 6 (27.3)
accumulation on repeated once-daily dosing [5]: does not result in accumulation
half-life [5]: approximately 1 hour
mean CL/F [6]: 3.67 mL/min/kg
